Data on ten compounds can be found in ChEMBL document CHEMBL1125560, “Synthesis and physicochemical properties of sulfamate derivatives as topical antiglaucoma agents” (J Med Chem, 1992).

Data set [1] can be described thus: Solubility in water at pH 5.0. It counts as physicochemical. In outline: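 Not measured directly. Intrinsic solubility S0 comes from equilibrium solubility in pH 7.4 phosphate buffer (2–4 days, UV read-out). Solubility at pH 5 is then calculated as S = S0(1 + 10^(pKa1−pH) + 10^(pH−pKa2)), using the imidazole and sulfonamide pKa values.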
The subject of another data set is Oryctolagus cuniculus. In words: Compound was evaluated for decrease in intraocular pressure (IOP) (mmHg) at 1 hour postdosing to New Zealand white rabbits with 2% solubility. The class given is functional, Eye. The method, boiled down:
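New Zealand white rabbits, at least six per test, 2–10 experiments. Eyes given one drop of topical anesthetic (proparacaine) before tonometer IOP readings, taken before dosing and at 1 h intervals after. Drug at 2% in 0.5% hydroxyethylcellulose, 50 μL to one eye, vehicle to the other. Value is treated-eye minus control-eye IOP at 1 h, mean.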

Data set [2] is described as follows: Compound was evaluated for partition coefficient at pH 7.4 (CHCl3/buffer). To be noted: octanol/water.
Data set [3] in a line: Intrinsic solubility of the compound. It counts as ADME. To be noted: read-out: S. In outline: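 Compound equilibrated 2–4 days in pH 7.4 phosphate buffer in sealed rotating tubes, amount tripled if all dissolved. pH and concentration then measured: solution filtered (0.2 μm), diluted, concentration read by UV spectrum. Intrinsic solubility S0 derived from S = S0(1 + 10^(pKa1−pH) + 10^(pH−pKa2)).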

A short description of data set [4]: (§1) Partition coefficient at pH 7.4 between chloroform and water as a measure of lipid solubility. It counts as ADME. To be noted: read-out: pKa1. The method, boiled down:
(§2)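 Drug dissolved in 0.05 M phosphate buffer, pH 7.4, and shaken with an equal volume of chloroform to equilibrium. Aqueous drug concentration found from carbonic anhydrase inhibitory activity of aqueous samples against a standard curve. Organic concentration obtained by difference. Reported as organic/aqueous concentration ratio.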

Data set [5] in a line: Partition coefficient of the compound at pH 7.4 between chloroform and water as a measure of lipid solubility. To be noted: read-out: pKa2. It counts as ADME. The method, boiled down:
as §2

Another data set deals with Carbonic anhydrase (Bos taurus, UniProt P00921+Q95323+P18915+Q3SZX4). In words: Bovine erythrocyte carbonic anhydrase inhibitory activity of the compound.
A short description of data set [6]: as §1.

Consider `CC(=O)Nc1nnc(S(N)(=O)=O)s1.Cl`, for which the solubility in data set [1] is under 710 µg/mL. Further, in the data set with Oryctolagus cuniculus, the IOP was 0 mmHg.
In data set [2], `Cc1nccn1-c1cccc(OCCOS(N)(=O)=O)c1.Cl` yielded a Partition coefficient of 1.1. For the same compound, the values for the solubility in data set [3] and in data set [1] were 1400 µg/mL and 114000 µg/mL, respectively. The values for the pKa in data set [4] and in data set [5] were 6.9 and 8.99, respectively. The IOP in the data set with Oryctolagus cuniculus is listed as 1.7 mmHg. Besides, the IC50 against Carbonic anhydrase came to 77 nM.
`Cl.NS(=O)(=O)OCCOc1ccc(-n2ccnc2)cc1` returned a Partition coefficient in data set [2] of 1.5. The solubility in data set [3] was found to be 700 µg/mL; in data set [1], 7400 µg/mL. The pKa in data set [4] was 5.98; in data set [6], 9.05. Also, the IOP in the data set with Oryctolagus cuniculus is listed as 2.5 mmHg. This compound also registered a half-maximal inhibitory concentration (IC50) at Carbonic anhydrase of 23 nM.
As for `Cc1nccn1-c1cccc(OS(N)(=O)=O)c1.Cl`, the Partition coefficient in data set [2] was 0.18. For the same compound, the values for the solubility in data set [3] and in data set [1] were 3300 µg/mL and 100000 µg/mL, respectively. For the same compound, the pKa in data set [4] is 6.47; in data set [6], 7.99. In addition, the IOP with Oryctolagus cuniculus is 0 mmHg. Also, the IC50 at Carbonic anhydrase was 50 nM.
The compound `Cl.NS(=O)(=O)OCCCOc1ccc(-n2ccnc2)cc1` yielded a Partition coefficient in data set [2] of 5.5. Besides, the solubility is 120 µg/mL in data set [3] and 1600 µg/mL in data set [1]. In addition, the pKa amounted to 6.09 in data set [4] and 9.22 in data set [5]. For the same compound, the IOP with Oryctolagus cuniculus was found to be 0 mmHg. On Carbonic anhydrase, this compound registered a half-inhibitory concentration (IC50) of 250 nM.
`Cl.NS(=O)(=O)Oc1ccc(-n2ccnc2)cc1` returned a Partition coefficient in data set [2] of 0.16. The solubility was found to be 230 µg/mL in data set [3] and 1000 µg/mL in data set [1]. In addition, the pKa was 5.54 in data set [4] and 8 in data set [6]. The compound also yielded an IOP in the data set on Oryctolagus cuniculus of 1.3 mmHg. This compound also yielded an IC50 at Carbonic anhydrase of 120 nM.
Take `Cl.NS(=O)(=O)Oc1cccc(-n2ccnc2)c1`: the Partition coefficient in data set [2] is on record as 0.28. For the same compound, the solubility in data set [3] stood at 11000 µg/mL; in data set [1], 38000 µg/mL. In addition, the pKa in data set [4] turned out to be 5.4; in data set [6], 9.05. In the data set on Oryctolagus cuniculus, this compound yielded an IOP of 1.5 mmHg. The compound also displayed an IC50 at Carbonic anhydrase of 42 nM.
Compound `Cc1cn(-c2cccc(OCCOS(N)(=O)=O)c2)cn1.Cl` returned a Partition coefficient in data set [2] of 4.6. The solubility in data set [3] worked out at 220 µg/mL; in data set [1] it was 4900 µg/mL. Besides, the pKa was 6.34 in data set [4] and 8.96 in data set [6]. Also, the IC50 at Carbonic anhydrase turned out to be 210 nM.
Take `Cl.NS(=O)(=O)OCCOc1cccc(-n2ccnc2)c1`: in data set [2], the Partition coefficient was found to be 2.2. The solubility was found to be 250 µg/mL in data set [3] and 1500 µg/mL in data set [1]. In addition, the figures for the pKa in data set [4] and in data set [6] were 5.71 and 8.91, respectively. Moreover, the IOP in the data set with Oryctolagus cuniculus is 2.3 mmHg. Also, at Carbonic anhydrase, the half-inhibitory concentration (IC50) worked out at 69 nM.
For the compound `Cc1cn(-c2cccc(OS(N)(=O)=O)c2)cn1.Cl`, the Partition coefficient in data set [2] is given as 0.73. Further, the solubility in data set [3] is 470 µg/mL; in data set [1] it was 6300 µg/mL. The pKa in data set [4] is 6.09; in data set [6], 8.08. At Carbonic anhydrase, this compound showed an IC50 of 94 nM.

A word on the IC50: it is the concentration at which inhibition is half-maximal. Low readings indicate inhibition by little substance, high ones a need for much substance.
